Assay results from article PMC3940414 (Journal of Medicinal Chemistry, 2014).
“Also recorded” adds a separate entry of the source. Where two headings read alike, the source gives them in different places.

Tests used:
rFAAH [1] = biological target: T1, rFAAH (Rattus norvegicus, UniProt P97612); assay: Lineweaver–Burk kinetic analysis; assay type: biochemical; settings: after 3 h preincubation with the enzyme
T1 sequence (P97612 30-579 limits assumed): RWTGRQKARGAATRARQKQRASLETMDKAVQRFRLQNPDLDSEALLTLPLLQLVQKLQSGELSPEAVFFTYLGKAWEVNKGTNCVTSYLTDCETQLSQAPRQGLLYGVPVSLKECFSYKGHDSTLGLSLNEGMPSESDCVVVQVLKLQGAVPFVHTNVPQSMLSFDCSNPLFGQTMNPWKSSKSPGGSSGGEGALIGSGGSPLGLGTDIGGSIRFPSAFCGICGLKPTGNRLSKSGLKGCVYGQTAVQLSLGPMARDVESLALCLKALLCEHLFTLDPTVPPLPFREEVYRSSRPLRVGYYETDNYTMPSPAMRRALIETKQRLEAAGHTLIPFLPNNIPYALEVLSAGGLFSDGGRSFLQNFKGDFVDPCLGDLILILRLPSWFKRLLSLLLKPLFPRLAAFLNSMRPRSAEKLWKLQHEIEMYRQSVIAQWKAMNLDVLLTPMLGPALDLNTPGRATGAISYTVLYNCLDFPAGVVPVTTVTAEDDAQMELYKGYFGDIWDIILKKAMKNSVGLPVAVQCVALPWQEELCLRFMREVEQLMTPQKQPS

[2] = Recovery of thioesters from assay buffer and enzymatic assays; assay type: physicochemical; settings: for recovery from the assay buffer: 6 h
[3] = tested on: endogenous brain levels of FAAH substrates (AEA, OEA, PEA); assay: Brain lipid levels after i.p. inhibitor administration; assay type: in vivo; settings: mice, 3 h post i.p. 30 mg/kg, relative to reversible inhibitor 2
[4] = biological target: T2, purified recombinant rat FAAH (Rattus norvegicus, UniProt P97612); assay: Reversibility of FAAH inhibition by dialysis dilution; assay type: biochemical; settings: 3 h preincubation 22 °C, then dialysis 4 °C, 18 h, 370-fold, pH 9
T2 sequence (P97612 30-579 limits assumed): T1 sequence (P97612 30-579 limits assumed)
Summary of the method: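 Purified recombinant rat FAAH (E. coli-expressed) in pH 9.0 Tris/EDTA/glycerol/Triton X-100/Hepes buffer, preincubated 3 h at 22 °C with test compound (final 80, 100 or 150 nM) or DMSO. Triplicate pre-dialysis activity assay, then dialysis (10 000 MW cutoff) against PBS, 4 °C, 18 h, stirred. Post-dialysis activity assayed in triplicate and expressed as % of DMSO control.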

rFAAH [5] = biological target: T1, rFAAH; assay type: biochemical
[6] = tested on: lipid amides in the brain; settings: mice, i.p.; cited from earlier work
neuropathic pain = settings: cited from earlier work
cannabinoid CB1 receptor = settings: background statement, ref not given; cited from earlier work
cannabinoid CB2 receptor = settings: background statement, ref not given; cited from earlier work
[7] = tested on: vanilloid (TRP) receptors; settings: background statement, ref not given; cited from earlier work
[8] = tested on: common P450 metabolism enzymes; settings: background statement, ref not given; cited from earlier work
[9] = tested on: human ether-a-go-go related gene product (hERG); settings: background statement, ref not given; cited from earlier work
analgesia = settings: cited from earlier work
[10] = enzyme–inhibitor preincubation 0–6 h

Row | mode of inhibition (Lineweaver–Burk) (rFAAH [1]) | time-dependent change of inhibition potency (in words) (rFAAH [5]; [10]) | Structure (SMILES) | increase of brain anandamide levels over that of 2 [3] | recovery of enzyme activity after dialysis dilution [4] | other results
1 | noncompetitive |  | CCOS(=O)(=O)/C=C/c1ccc(-c2cnc(C(=O)CCCCCCc3ccccc3)o2)nc1 [compound 20] | approximately 2 fold |  | 
2 | mixed kinetics |  | CCOC(=O)/C=C/c1ccc(-c2cnc(C(=O)CCCCCCc3ccccc3)o2)nc1 [compound 18] |  | did not restore enzyme activity | 
3 | noncompetitive |  | C[S+]([O-])/C=C/c1ccc(-c2cnc(C(=O)CCCCCCc3ccccc3)o2)nc1 (stereo not shown) [compound 22] | approximately 2 fold |  | 
4 | reversible, competitive |  | COC(=O)c1ccc(-c2cnc(C(=O)CCCCCCc3ccccc3)o2)nc1 [compound 3] |  |  | 
5 | noncompetitive |  | CS(=O)(=O)/C=C/c1ccc(-c2cnc(C(=O)CCCCCCc3ccccc3)o2)nc1 [compound 21] | approximately 2 fold |  | 
6 | mixed kinetics |  | N#C/C=C/c1ccc(-c2cnc(C(=O)CCCCCCc3ccccc3)o2)nc1 [compound 19] |  | did not restore enzyme activity | 
7 |  | insensitive to preincubation | O=C(CCCCCCc1ccccc1)c1ncc(-c2ccc(CCl)cn2)o1 [compound 12] |  |  | 

Second part, the molecule before the results:

Row | Structure (SMILES) | mode of inhibition (Lineweaver–Burk) (rFAAH [1]) | time-dependent change of inhibition potency (in words) (rFAAH [5]; [10]) | increase of brain anandamide levels over that of 2 [3] | recovery of enzyme activity after dialysis dilution [4] | other results
8 | CSC(=O)CCCCc1cnc(C(=O)CCCCCCc2ccccc2)o1 [compound 25] | reversible, competitive |  |  |  | recovery from the assay buffer [2]: recovered unchanged
9 | N#CCc1ccc(-c2cnc(C(=O)CCCCCCc3ccccc3)o2)nc1 [compound 14] | noncompetitive | did exhibit increases in potency | approximately 2 fold | failing to restore FAAH activity; also recorded: little or no recovery of enzyme activity | duration of elevation of brain lipid amides [6]: > 6 h; time of peak brain lipid amide levels [6]: 1.5 to 3 h; activity in a mouse model of neuropathic pain (neuropathic pain): long acting in vivo activity
10 | COC(=N)Cc1ccc(-c2cnc(C(=O)CCCCCCc3ccccc3)o2)nc1 [compound 17] | noncompetitive | did exhibit increases in potency |  | do not appear to be even slowly reversible | 
11 | CSC(=O)c1ccc(-c2cnc(C(=O)CCCCCCc3ccccc3)o2)nc1 [compound 5] | reversible, competitive |  |  |  | time-dependent change of inhibition potency (in words) (rFAAH [5]): did not exhibit this time-dependent increase; recovery from the assay buffer [2]: recovered unchanged; recovery from enzymatic assays ([2]; enzymatic assays): recovered unchanged
12 | COC(=N)c1ccc(-c2cnc(C(=O)CCCCCCc3ccccc3)o2)nc1 [compound 8] |  |  |  |  | time-dependent change of inhibition potency (in words) (rFAAH [5]): did not display time-dependent increases in potency
13 | CSC(=O)Cc1ccc(-c2cnc(C(=O)CCCCCCc3ccccc3)o2)nc1 [compound 16] | reversible, competitive |  |  |  | time-dependent change of inhibition potency (in words) (rFAAH [5]): did not exhibit this time-dependent increase
14 | O=C(CCCCCCc1ccccc1)c1ncc(-c2ccc(CBr)cn2)o1 [compound 11] | noncompetitive | most pronounced time-dependent increase in potency | approximately 2 fold | failing to restore FAAH activity; also recorded: little or no recovery of enzyme activity | duration of elevation of brain lipid amides [6]: > 6 h; time of peak brain lipid amide levels [6]: 1.5 to 3 h; activity in a mouse model of neuropathic pain (neuropathic pain): long acting in vivo activity
15 | O=C(CCCCCCc1ccccc1)c1ncc(-c2ccccn2)o1 [compound 2] | reversible, competitive | does not display time-dependent inhibition |  | restored full enzyme activity; also recorded: nearly full recovery of enzyme activity | duration of elevation of brain lipid amides [6]: 2 to 3 h; binding to CB1 receptor (cannabinoid CB1 receptor): does not bind; binding to CB2 receptor (cannabinoid CB2 receptor): does not bind; binding to vanilloid (TRP) receptors [7]: does not bind; inhibition of common P450 metabolism enzymes [8]: does not significantly inhibit; inhibition of hERG [9]: does not significantly inhibit; analgesic effect (analgesia): induces analgesia
16 | N#Cc1ccc(-c2cnc(C(=O)CCCCCCc3ccccc3)o2)nc1 [compound 7] |  |  |  |  | time-dependent change of inhibition potency (in words) (rFAAH [5]): did not display time-dependent increases in potency
